# Data published in ChEMBL document CHEMBL4321796, “Proteolysis Targeting Chimeras for the Selective Degradation of Mcl-1/Bcl-2 Derived from Nonselective Target Binding Ligands” (J Med Chem, 2019).
# Activity calls are given as the source filed them. The calls are words filed in the database; no cut-off is given here.
# Legend:
# [1] = molecular target: Protein cereblon/E3 ubiquitin-protein ligase Mdm2 (Homo sapiens) (UniProt Q00987+Q96SW2); experiment: Induction of CRBN-mediated MDM2 degradation in human HeLa cells at 10 uM incubated for 12 hrs by Western blot analysis; format: cell-based
# Sequence of Protein cereblon/E3 ubiquitin-protein ligase Mdm2 (Homo sapiens) (Q00987 whole entry, looked up): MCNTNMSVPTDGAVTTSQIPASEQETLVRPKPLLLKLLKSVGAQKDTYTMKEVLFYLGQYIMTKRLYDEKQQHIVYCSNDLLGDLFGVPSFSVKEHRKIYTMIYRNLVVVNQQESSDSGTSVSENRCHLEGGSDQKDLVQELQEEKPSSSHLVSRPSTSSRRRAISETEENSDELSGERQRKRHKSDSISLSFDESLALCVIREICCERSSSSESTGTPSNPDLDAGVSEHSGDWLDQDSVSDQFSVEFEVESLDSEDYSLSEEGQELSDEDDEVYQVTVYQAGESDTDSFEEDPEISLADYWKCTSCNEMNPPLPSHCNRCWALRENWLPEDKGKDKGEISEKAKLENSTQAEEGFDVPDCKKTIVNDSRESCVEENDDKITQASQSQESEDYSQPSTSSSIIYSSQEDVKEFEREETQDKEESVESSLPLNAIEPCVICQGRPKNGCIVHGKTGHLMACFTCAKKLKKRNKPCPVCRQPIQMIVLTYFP
# Sequence of Protein cereblon/E3 ubiquitin-protein ligase Mdm2 (Homo sapiens) (Q96SW2 whole entry, looked up): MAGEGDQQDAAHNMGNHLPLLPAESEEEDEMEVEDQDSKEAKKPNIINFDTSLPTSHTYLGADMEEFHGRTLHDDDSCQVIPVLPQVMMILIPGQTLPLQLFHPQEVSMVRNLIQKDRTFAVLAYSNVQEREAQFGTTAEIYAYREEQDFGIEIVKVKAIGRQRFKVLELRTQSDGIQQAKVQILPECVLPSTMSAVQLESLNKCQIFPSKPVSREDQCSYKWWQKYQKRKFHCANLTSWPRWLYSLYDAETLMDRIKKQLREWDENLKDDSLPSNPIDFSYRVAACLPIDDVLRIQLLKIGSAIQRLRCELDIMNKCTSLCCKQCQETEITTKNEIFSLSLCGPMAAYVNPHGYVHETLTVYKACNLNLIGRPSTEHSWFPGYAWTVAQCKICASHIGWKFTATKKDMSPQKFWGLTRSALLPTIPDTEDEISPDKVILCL
# [2] = molecular target: Protein cereblon/Bcl-2-like protein 1 (Homo sapiens) (UniProt Q07817+Q96SW2); experiment: Induction of CRBN-mediated Bcl-xl degradation in human HeLa cells at 10 uM incubated for 12 hrs by Western blot analysis; format: cell-based
# Sequence of Protein cereblon/Bcl-2-like protein 1 (Homo sapiens) (Q07817 whole entry, looked up, the tested form may be a part): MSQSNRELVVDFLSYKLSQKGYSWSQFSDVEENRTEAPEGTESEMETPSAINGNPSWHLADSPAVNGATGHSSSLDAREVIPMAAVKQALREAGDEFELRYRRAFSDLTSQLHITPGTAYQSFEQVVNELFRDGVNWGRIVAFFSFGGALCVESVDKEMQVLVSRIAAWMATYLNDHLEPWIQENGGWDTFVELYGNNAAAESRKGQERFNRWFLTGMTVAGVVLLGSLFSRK
# Sequence of Protein cereblon/Bcl-2-like protein 1 (Homo sapiens) (Q96SW2 whole entry, looked up, the tested form may be a part): as the sequence (Q96SW2 whole entry, looked up) above
# [3] = molecular target: Induced myeloid leukemia cell differentiation protein Mcl-1 (Homo sapiens, UniProt Q07820); experiment: Inhibition of biotinylated Bim peptide (81 to 106 residues) binding to His-tagged human Mcl-1 expressed in Escherichia coli BL21 (DE3) cells preincubated for 1 hr followed by biotinylated Bim peptide addition measured after 2 hrs by ELISA
# Sequence of Induced myeloid leukemia cell differentiation protein Mcl-1 (Q07820 whole entry, the tested form may be a part): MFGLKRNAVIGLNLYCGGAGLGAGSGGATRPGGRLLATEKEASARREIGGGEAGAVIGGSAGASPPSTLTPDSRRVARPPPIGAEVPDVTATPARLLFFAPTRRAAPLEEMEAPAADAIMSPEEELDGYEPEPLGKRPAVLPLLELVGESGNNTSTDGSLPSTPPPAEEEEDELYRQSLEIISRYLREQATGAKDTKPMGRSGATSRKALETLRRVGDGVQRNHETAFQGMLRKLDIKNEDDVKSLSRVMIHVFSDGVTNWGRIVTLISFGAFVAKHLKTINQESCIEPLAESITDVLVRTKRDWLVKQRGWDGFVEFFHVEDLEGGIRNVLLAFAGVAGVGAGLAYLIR
# Summary of the method: (§1)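 Inhibitor serially diluted (100–0.1 µM) from 10 mM DMSO stock, preincubated 1 h with 200 nM His-tagged protein in PBS (final DMSO 4%), then added 2 h to streptavidin plates holding biotin-Bim (plated at 0.09 mg/mL). Incubations at 4 °C. Detection with HRP anti-His, TMB 30 min, H2SO4 stop, A450. IC50 averaged from three independent experiments, with SD.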
# [4] = molecular target: Apoptosis regulator Bcl-2 (Homo sapiens, UniProt P10415); experiment: Inhibition of biotinylated Bim peptide (81 to 106 residues) binding to His-tagged human Bcl-2 expressed in Escherichia coli BL21 (DE3) cells preincubated for 1 hr followed by biotinylated Bim peptide addition measured after 2 hrs by ELISA; summary of the method: as §1
# Sequence of Apoptosis regulator Bcl-2 (P10415 whole entry, the tested form may be a part): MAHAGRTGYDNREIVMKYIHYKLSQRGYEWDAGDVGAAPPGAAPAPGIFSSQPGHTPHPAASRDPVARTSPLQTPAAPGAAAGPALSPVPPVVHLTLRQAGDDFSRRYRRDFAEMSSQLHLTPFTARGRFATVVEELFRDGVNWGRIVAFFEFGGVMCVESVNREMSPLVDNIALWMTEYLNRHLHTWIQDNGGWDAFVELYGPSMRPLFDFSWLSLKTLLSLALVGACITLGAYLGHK
# [5] = molecular target: T1, Protein cereblon/Induced myeloid leukemia cell differentiation protein Mcl-1 (Homo sapiens, UniProt Q07820+Q96SW2); experiment: Induction of CRBN-mediated Mcl-1 degradation in human HeLa cells assessed as relative abundance at 10 uM after 12 hrs by Western blot analysis (reference value: 1); format: cell-based
# T1 sequence (Q07820 whole entry, looked up): as the sequence (Q07820 whole entry, the tested form may be a part) above
# T1 sequence (Q96SW2 whole entry, looked up): as the sequence (Q96SW2 whole entry, looked up) above
# [6] = molecular target: T1, Protein cereblon/Induced myeloid leukemia cell differentiation protein Mcl-1; experiment: Induction of CRBN-mediated Mcl-1 degradation in human HeLa cells assessed as relative abundance at 1 uM after 12 hrs by Western blot analysis (reference value: 1); format: cell-based
# [7] = molecular target: T2, Protein cereblon/Apoptosis regulator Bcl-2 (Homo sapiens, UniProt P10415+Q96SW2); experiment: Induction of CRBN-mediated Bcl-2 degradation in human HeLa cells assessed as relative abundance at 10 uM after 12 hrs by Western blot analysis (reference value: 1); format: cell-based
# Target sequence in this assay (P10415 whole entry, looked up): as the sequence (P10415 whole entry, the tested form may be a part) above
# Target sequence in this assay (Q96SW2 whole entry, looked up): as the sequence (Q96SW2 whole entry, looked up) above
# [8] = molecular target: T2, Protein cereblon/Apoptosis regulator Bcl-2; experiment: Induction of CRBN-mediated Bcl-2 degradation in human HeLa cells assessed as relative abundance at 1 uM after 12 hrs by Western blot analysis (reference value: 1); format: cell-based
# Target sequence in this assay (P10415 whole entry, looked up): as the sequence (P10415 whole entry, the tested form may be a part) above
# Target sequence in this assay (Q96SW2 whole entry, looked up): as the sequence (Q96SW2 whole entry, looked up) above
# [9] = molecular target: T2, Protein cereblon/Apoptosis regulator Bcl-2; experiment: Induction of CRBN-mediated Bcl-2 degradation in human HeLa cells after 12 hrs by Western blot analysis; format: cell-based
# Target sequence in this assay (P10415 whole entry, looked up): as the sequence (P10415 whole entry, the tested form may be a part) above
# Target sequence in this assay (Q96SW2 whole entry, looked up): as the sequence (Q96SW2 whole entry, looked up) above
# [10] = molecular target: T2, Protein cereblon/Apoptosis regulator Bcl-2; experiment: Induction of CRBN-mediated Bcl-2 degradation in human HeLa cells assessed as reduction in Bcl-2 level at 1 uM after 12 hrs by Western blot analysis relative to control; format: cell-based; design: scale not given: the % may be the effect or the level left
# Target sequence in this assay (P10415 whole entry, looked up): as the sequence (P10415 whole entry, the tested form may be a part) above
# Target sequence in this assay (Q96SW2 whole entry, looked up): as the sequence (Q96SW2 whole entry, looked up) above
# [11] = molecular target: T2, Protein cereblon/Apoptosis regulator Bcl-2; experiment: Induction of CRBN-mediated Bcl-2 degradation in human HeLa cells assessed as reduction in Bcl-2 level at 10 uM after 12 hrs by Western blot analysis relative to control; format: cell-based; design: scale not given: the % may be the effect or the level left
# Target sequence in this assay (P10415 whole entry, looked up): as the sequence (P10415 whole entry, the tested form may be a part) above
# Target sequence in this assay (Q96SW2 whole entry, looked up): as the sequence (Q96SW2 whole entry, looked up) above
# [12] = molecular target: T2, Protein cereblon/Apoptosis regulator Bcl-2; experiment: Induction of CRBN-mediated Bcl-2 degradation in human HeLa cells assessed as relative abundance at 3 uM after 12 hrs by Western blot analysis (reference value: 1); format: cell-based
# Target sequence in this assay (P10415 whole entry, looked up): as the sequence (P10415 whole entry, the tested form may be a part) above
# Target sequence in this assay (Q96SW2 whole entry, looked up): as the sequence (Q96SW2 whole entry, looked up) above
# [13] = molecular target: T2, Protein cereblon/Apoptosis regulator Bcl-2; experiment: Induction of CRBN-mediated Bcl-2 degradation in human HeLa cells assessed as relative abundance at 0.3 uM after 12 hrs by Western blot analysis (reference value: 1); format: cell-based
# [14] = molecular target: T1, Protein cereblon/Induced myeloid leukemia cell differentiation protein Mcl-1; experiment: Induction of CRBN-mediated Mcl-1 degradation in human HeLa cells assessed as relative abundance at 0.1 uM after 12 hrs by Western blot analysis (reference value: 1); format: cell-based
# [15] = molecular target: T2, Protein cereblon/Apoptosis regulator Bcl-2; experiment: Induction of CRBN-mediated Bcl-2 degradation in human HeLa cells assessed as relative abundance at 0.1 uM after 12 hrs by Western blot analysis (reference value: 1); format: cell-based
# [16] = molecular target: T1, Protein cereblon/Induced myeloid leukemia cell differentiation protein Mcl-1; experiment: Induction of CRBN-mediated Mcl-1 degradation in human HeLa cells assessed as relative abundance at 0.3 uM after 12 hrs by Western blot analysis (reference value: 1); format: cell-based
# [17] = molecular target: T1, Protein cereblon/Induced myeloid leukemia cell differentiation protein Mcl-1; experiment: Induction of CRBN-mediated Mcl-1 degradation in human HeLa cells assessed as relative abundance at 3 uM after 12 hrs by Western blot analysis (reference value: 1); format: cell-based
# [18] = molecular target: T1, Protein cereblon/Induced myeloid leukemia cell differentiation protein Mcl-1; experiment: Induction of CRBN-mediated Mcl-1 degradation in human HeLa cells assessed as relative abundance at 10 uM measured at 2 hrs by Western blot analysis (reference value: 1); format: cell-based
# Summary of the method: (§2)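 HeLa cells in DMEM with 10% FBS, exposed to 10 µM compound over a 0–24 h time course. Mcl-1 and Bcl-2 detected by immunoblot (NP-40 lysis, BCA-equalized SDS-PAGE, PVDF, ECL) and quantified relative to DMSO control; mean ± s.d., n=3 independent samples.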
# [19] = molecular target: T2, Protein cereblon/Apoptosis regulator Bcl-2; experiment: Induction of CRBN-mediated Bcl-2 degradation in human HeLa cells at 10 uM by Western blot analysis; format: cell-based; details: TDE = time-dependent effect
# [20] = molecular target: T1, Protein cereblon/Induced myeloid leukemia cell differentiation protein Mcl-1; experiment: Induction of CRBN-mediated Mcl-1 degradation in human HeLa cells assessed as relative abundance at 10 uM measured at 4 hrs by Western blot analysis (reference value: 1); format: cell-based; summary of the method: as §2
# [21] = molecular target: T1, Protein cereblon/Induced myeloid leukemia cell differentiation protein Mcl-1; experiment: Induction of CRBN-mediated Mcl-1 degradation in human HeLa cells assessed as relative abundance at 10 uM measured at 8 hrs by Western blot analysis (reference value: 1); format: cell-based; summary of the method: as §2
# [22] = molecular target: T2, Protein cereblon/Apoptosis regulator Bcl-2; experiment: Induction of CRBN-mediated Bcl-2 degradation in human HeLa cells assessed as relative abundance at 10 uM measured at 20 hrs by Western blot analysis (reference value: 1); format: cell-based; summary of the method: as §2
# [23] = molecular target: T1, Protein cereblon/Induced myeloid leukemia cell differentiation protein Mcl-1; experiment: Induction of CRBN-mediated Mcl-1 degradation in human HeLa cells assessed as relative abundance at 10 uM measured at 16 hrs by Western blot analysis (reference value: 1); format: cell-based; summary of the method: as §2
# [24] = molecular target: T1, Protein cereblon/Induced myeloid leukemia cell differentiation protein Mcl-1; experiment: Induction of CRBN-mediated Mcl-1 degradation in human HeLa cells assessed as relative abundance at 10 uM measured at 20 hrs by Western blot analysis (reference value: 1); format: cell-based; summary of the method: as §2
# [25] = molecular target: T1, Protein cereblon/Induced myeloid leukemia cell differentiation protein Mcl-1; experiment: Induction of CRBN-mediated Mcl-1 degradation in human HeLa cells assessed as relative abundance at 10 uM measured at 24 hrs by Western blot analysis (reference value: 1); format: cell-based; summary of the method: as §2
# [26] = molecular target: T2, Protein cereblon/Apoptosis regulator Bcl-2; experiment: Induction of CRBN-mediated Bcl-2 degradation in human HeLa cells assessed as relative abundance at 10 uM measured at 2 hrs by Western blot analysis (reference value: 1); format: cell-based; summary of the method: as §2
# [27] = molecular target: T2, Protein cereblon/Apoptosis regulator Bcl-2; experiment: Induction of CRBN-mediated Bcl-2 degradation in human HeLa cells assessed as relative abundance at 10 uM measured at 4 hrs by Western blot analysis (reference value: 1); format: cell-based; summary of the method: as §2
# [28] = molecular target: T2, Protein cereblon/Apoptosis regulator Bcl-2; experiment: Induction of CRBN-mediated Bcl-2 degradation in human HeLa cells assessed as relative abundance at 10 uM measured at 8 hrs by Western blot analysis (reference value: 1); format: cell-based; summary of the method: as §2
# [29] = molecular target: T2, Protein cereblon/Apoptosis regulator Bcl-2; experiment: Induction of CRBN-mediated Bcl-2 degradation in human HeLa cells assessed as relative abundance at 10 uM measured at 16 hrs by Western blot analysis (reference value: 1); format: cell-based; summary of the method: as §2
# [30] = molecular target: T2, Protein cereblon/Apoptosis regulator Bcl-2; experiment: Induction of CRBN-mediated Bcl-2 degradation in human HeLa cells assessed as relative abundance at 10 uM measured at 24 hrs by Western blot analysis (reference value: 1); format: cell-based; summary of the method: as §2
# [31] = molecular target: T2, Protein cereblon/Apoptosis regulator Bcl-2; experiment: Induction of CRBN-mediated Bcl-2 degradation in human HeLa cells measured at 12 hrs by Western blot analysis; format: cell-based
# Target sequence in this assay (P10415 whole entry): as the sequence (P10415 whole entry, the tested form may be a part) above
# Target sequence in this assay (Q96SW2 whole entry): as the sequence (Q96SW2 whole entry, looked up) above
# HeLa = experiment: Induction of CRBN-mediated tubulin degradation in human HeLa cells at 10 uM incubated for 12 hrs by Western blot analysis; format: cell-based
# Summary of the method: (§3)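 HeLa cells (DMEM, 10% FBS, 37 °C, 5% CO2) treated 12 h with compound (10 µM, or 0–10 µM gradient; time course 0–24 h at 10 µM). Lysis in NP-40 buffer with protease inhibitors, equal protein loaded for SDS-PAGE and immunoblotting. Bands quantified relative to DMSO control. n=3 independent samples.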
# [32] = molecular target: T2, Protein cereblon/Apoptosis regulator Bcl-2; experiment: Induction of CRBN-mediated Bcl-2 degradation in human HeLa cells at 10 uM pretreated with proteasome inhibitor MG-132 followed by compound addition by Western blot analysis; format: cell-based
# [33] = molecular target: T2, Protein cereblon/Apoptosis regulator Bcl-2; experiment: Induction of CRBN-mediated Bcl-2 degradation in human HeLa cells at 10 uM pretreated with Bcl-2 inhibitor Nap-1 followed by compound addition by Western blot analysis; format: cell-based
# [34] = molecular target: T2, Protein cereblon/Apoptosis regulator Bcl-2; experiment: Induction of CRBN-mediated Bcl-2 degradation in human HeLa cells at 10 uM pretreated with CRBN inhibitor pomalidomide followed by compound addition by Western blot analysis; format: cell-based
# [35] = molecular target: T2, Protein cereblon/Apoptosis regulator Bcl-2; experiment: Protac activity at CRBN/Bcl-2 in human HeLa cell lysates assessed as ternary complex formation by Western blot analysis based pull-down assay; format: subcellular; details: Lysate
# Summary of the method: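 HeLa lysate (25×10^6 cells, 1% Triton X-100 IP buffer), 1 mg total protein, incubated overnight with 1 µg CRBN antibody across a compound concentration gradient. Capture on protein A+G agarose, three Triton washes, boiled in loading buffer. Mcl-1, Bcl-2 and CRBN detected by immunoblotting. n=3 independent samples.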
# [36] = molecular target: T1, Protein cereblon/Induced myeloid leukemia cell differentiation protein Mcl-1; experiment: Induction of CRBN-mediated Mcl-1 degradation in human HeLa cells by Western blot analysis; format: cell-based; summary of the method: as §3
# NCI-H23 = experiment: Cytotoxicity against human H23 cells incubated for 24 hrs by CCK8 assay; format: functional, cell-based
# Summary of the method: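 H23 cells seeded at 4 × 10^4 per mL in RPMI with 10% FBS, L-glutamine and pen/strep. Treated 24 h at various concentrations or with DMSO vehicle (0.05%). Viability read by CCK8 and normalized against cell-free background and untreated cultures; mean ± s.e.m., n=3.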
smiles,measurement,setting,value
O=C(CCCCC(=O)NCCN1C(=O)c2cccc3c(Sc4ccc(Br)cc4)ccc(c23)C1=O)NCCOCCOCCNc1cccc2c1C(=O)N(C1CCC(=O)NC1=O)C2=O (stereo not drawn),Activity,[1],inactive
same,Activity,[2],inactive
same,IC50,[3],11.8 µM
same,IC50,[4],4.94 µM
same,fold change (FC),[5],0.9 to 1
same,fold change (FC),[6],1
same,fold change (FC),[7],0.1
same,fold change (FC),[8],0.9
same,Activity,[9],Dose-dependent effect
same,Activity,[10],10%
same,Activity,[11],90%
same,fold change (FC),[12],0.5
same,fold change (FC),[13],0.9
same,fold change (FC),[14],1
same,fold change (FC),[15],1
same,fold change (FC),[16],1
same,fold change (FC),[17],1.2
same,fold change (FC),[18],1.1
same,Activity,[19],Tde
same,fold change (FC),[20],1
same,fold change (FC),[21],1
same,fold change (FC),[22],1
same,fold change (FC),[23],1.1
same,fold change (FC),[24],1
same,fold change (FC),[25],0.8
same,fold change (FC),[26],0.8
same,fold change (FC),[27],0.6
same,fold change (FC),[28],0.3
same,fold change (FC),[29],0.7
same,fold change (FC),[30],1
same,DC50,[31],3 µM
same,Activity,HeLa,inactive
same,Activity,[32],inactive
same,Activity,[33],inactive
same,Activity,[34],inactive
same,Activity,[35],Dose-dependent effect
CN1C(=O)CCC(N2C(=O)c3cccc(NCCCCCCNC(=O)CCCCC(=O)NCCN4C(=O)c5cccc6c(Sc7ccc(Br)cc7)ccc(c56)C4=O)c3C2=O)C1=O (stereo not drawn),Activity,[36],inactive
same,Activity,NCI-H23,Active
